One compound from ChEMBL document CHEMBL1147762, “A new chemical tool for exploring the physiological function of the PDE2 isozyme” (Bioorg Med Chem Lett, 2006) can be followed below.

SMILES strings stand for the structures.

A short description of series [1]: Basolateral Caco-2 cell membrane permeability. The class given is ADME, cell-based. Conditions: human. Background: Caco-2 cells form a polarised layer with tight junctions and transporters.
The target in another series is Phosphodiesterase 3 (Homo sapiens, UniProt Q14432+Q13370). Put plainly: Inhibitory activity against PDE3 by scintillation proximity assay. The class given is protein assay. The method in brief: (§1)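 Phosphodiesterase inhibition run as a scintillation proximity assay, with enzyme at a concentration in the linear range. Final substrate was 1 µM, below one-third of the enzyme K_M, so that IC50 approximates Ki. Values are means of n experiments with standard deviation.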

The target in series [2] is 3',5'-cyclic-AMP phosphodiesterase 4A (Homo sapiens, UniProt P27815). Put plainly: Inhibitory activity against PDE4A by scintillation proximity assay. The essentials: as §1
Series [3] deals with High affinity cAMP-specific and IBMX-insensitive 3',5'-cyclic phosphodiesterase 8A (Homo sapiens, UniProt O60658). Put plainly: Inhibitory activity against PDE8A by scintillation proximity assay. The method in brief: (§2)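 Scintillation proximity assay for phosphodiesterase inhibition. Enzyme is used at a concentration within the linear range, and its KM was measured. Final substrate concentration is 1 µM, below one-third of KM, so IC50 approximates Ki. Results are means of n experiments with standard deviation.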
A general note: In a scintillation proximity assay essentially only radioactivity close to the scintillant gives light.

The target in series [4] is High affinity cGMP-specific 3',5'-cyclic phosphodiesterase 9A (Homo sapiens, UniProt O76083). Put plainly: Inhibitory activity against PDE9 by scintillation proximity assay. The method in brief:
as §2

A short description of series [5]: Turbidimetric solubility at pH 7. It is filed as ADME, organism-based, Homo sapiens.
Another series has as its target Phosphodiesterase 1 (Homo sapiens, UniProt P54750+Q01064+Q14123). Put plainly: Inhibitory activity against PDE1 by scintillation proximity assay. The class given is protein assay. The essentials:
as §1

Series [6] deals with cGMP-dependent 3',5'-cyclic phosphodiesterase (Homo sapiens, UniProt O00408). Put plainly: Inhibitory activity against PDE2 by scintillation proximity assay. The method in brief: as §1
Series [7] in a line: Apical Caco-2 cell membrane permeability. It is filed as ADME, cell-based. Conditions: human.
In series [8] the target is High affinity cAMP-specific and IBMX-insensitive 3',5'-cyclic phosphodiesterase 8B (Homo sapiens, UniProt O95263). Put plainly: Inhibitory activity against PDE8B by scintillation proximity assay. The essentials: as §2
In series [9] the target is 3',5'-cyclic-AMP phosphodiesterase 4D (Homo sapiens, UniProt Q08499). Put plainly: Inhibitory activity against PDE4D by scintillation proximity assay. The essentials:
as §2

Series [10] addresses 3',5'-cyclic-AMP phosphodiesterase 4C (Homo sapiens, UniProt Q08493). Put plainly: Inhibitory activity against PDE4C by scintillation proximity assay. The method in brief: as §2
Series [11] is described as follows: Half life in rat liver microsome. The class given is ADME. Conditions: liver microsomes. (In general: Microsomes from liver hold many membrane-bound enzymes, among them those of drug oxidation.)
In series [12] the target is 3',5'-cyclic-AMP phosphodiesterase 4B (Homo sapiens, UniProt Q07343). Put plainly: Inhibitory activity against PDE4B by scintillation proximity assay. The method in brief:
as §1

Series [13] deals with cAMP and cAMP-inhibited cGMP 3',5'-cyclic phosphodiesterase 10A (Homo sapiens, UniProt Q9Y233). Put plainly: Inhibitory activity against PDE10 by scintillation proximity assay. The essentials: as §1
Series [14] addresses cGMP-specific 3',5'-cyclic phosphodiesterase (Homo sapiens, UniProt O76074). Put plainly: Inhibitory activity against PDE5 by scintillation proximity assay. The essentials: as §2

Sequence of 3',5'-cyclic-AMP phosphodiesterase 4A (P27815 whole entry): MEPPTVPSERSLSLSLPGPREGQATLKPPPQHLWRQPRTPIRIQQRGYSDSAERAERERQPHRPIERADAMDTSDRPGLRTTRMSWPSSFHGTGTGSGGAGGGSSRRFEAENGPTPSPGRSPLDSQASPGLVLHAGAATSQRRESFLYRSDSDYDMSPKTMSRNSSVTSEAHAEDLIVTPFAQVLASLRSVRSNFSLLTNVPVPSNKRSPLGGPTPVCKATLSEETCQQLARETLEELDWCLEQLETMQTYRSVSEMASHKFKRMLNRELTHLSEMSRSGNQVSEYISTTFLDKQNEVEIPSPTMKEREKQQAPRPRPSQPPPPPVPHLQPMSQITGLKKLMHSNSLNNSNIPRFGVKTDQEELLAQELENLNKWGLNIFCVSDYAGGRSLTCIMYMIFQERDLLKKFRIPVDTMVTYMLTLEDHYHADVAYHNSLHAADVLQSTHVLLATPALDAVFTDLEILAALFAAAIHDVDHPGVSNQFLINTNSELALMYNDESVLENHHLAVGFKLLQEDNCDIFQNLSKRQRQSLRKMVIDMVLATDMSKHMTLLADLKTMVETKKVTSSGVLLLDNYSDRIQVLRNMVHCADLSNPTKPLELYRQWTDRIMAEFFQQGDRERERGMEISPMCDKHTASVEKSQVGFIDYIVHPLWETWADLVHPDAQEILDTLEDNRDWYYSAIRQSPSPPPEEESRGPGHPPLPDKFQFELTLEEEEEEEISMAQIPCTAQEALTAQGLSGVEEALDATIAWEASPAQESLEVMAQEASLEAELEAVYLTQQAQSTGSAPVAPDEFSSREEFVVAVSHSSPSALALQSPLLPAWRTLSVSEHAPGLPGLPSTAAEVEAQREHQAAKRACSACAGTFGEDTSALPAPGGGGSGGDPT
Sequence of 3',5'-cyclic-AMP phosphodiesterase 4C (Q08493 whole entry): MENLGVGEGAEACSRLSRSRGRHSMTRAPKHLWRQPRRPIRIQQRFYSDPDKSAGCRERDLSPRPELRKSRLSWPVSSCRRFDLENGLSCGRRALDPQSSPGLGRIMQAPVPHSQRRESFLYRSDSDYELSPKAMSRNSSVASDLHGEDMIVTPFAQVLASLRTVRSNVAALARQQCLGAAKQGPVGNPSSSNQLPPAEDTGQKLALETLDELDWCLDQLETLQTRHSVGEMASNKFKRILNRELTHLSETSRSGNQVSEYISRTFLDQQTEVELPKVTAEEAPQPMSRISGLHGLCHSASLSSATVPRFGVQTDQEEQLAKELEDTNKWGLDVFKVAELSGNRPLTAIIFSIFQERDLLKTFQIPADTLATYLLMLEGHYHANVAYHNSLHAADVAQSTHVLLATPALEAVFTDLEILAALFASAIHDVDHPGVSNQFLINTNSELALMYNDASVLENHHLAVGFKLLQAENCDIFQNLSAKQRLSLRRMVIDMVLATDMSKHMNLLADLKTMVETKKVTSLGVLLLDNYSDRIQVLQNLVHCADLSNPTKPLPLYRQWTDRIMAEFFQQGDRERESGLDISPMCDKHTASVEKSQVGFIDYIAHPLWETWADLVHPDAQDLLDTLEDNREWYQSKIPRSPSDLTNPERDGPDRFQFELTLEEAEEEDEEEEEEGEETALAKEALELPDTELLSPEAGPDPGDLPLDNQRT
Sequence of 3',5'-cyclic-AMP phosphodiesterase 4D (Q08499 whole entry): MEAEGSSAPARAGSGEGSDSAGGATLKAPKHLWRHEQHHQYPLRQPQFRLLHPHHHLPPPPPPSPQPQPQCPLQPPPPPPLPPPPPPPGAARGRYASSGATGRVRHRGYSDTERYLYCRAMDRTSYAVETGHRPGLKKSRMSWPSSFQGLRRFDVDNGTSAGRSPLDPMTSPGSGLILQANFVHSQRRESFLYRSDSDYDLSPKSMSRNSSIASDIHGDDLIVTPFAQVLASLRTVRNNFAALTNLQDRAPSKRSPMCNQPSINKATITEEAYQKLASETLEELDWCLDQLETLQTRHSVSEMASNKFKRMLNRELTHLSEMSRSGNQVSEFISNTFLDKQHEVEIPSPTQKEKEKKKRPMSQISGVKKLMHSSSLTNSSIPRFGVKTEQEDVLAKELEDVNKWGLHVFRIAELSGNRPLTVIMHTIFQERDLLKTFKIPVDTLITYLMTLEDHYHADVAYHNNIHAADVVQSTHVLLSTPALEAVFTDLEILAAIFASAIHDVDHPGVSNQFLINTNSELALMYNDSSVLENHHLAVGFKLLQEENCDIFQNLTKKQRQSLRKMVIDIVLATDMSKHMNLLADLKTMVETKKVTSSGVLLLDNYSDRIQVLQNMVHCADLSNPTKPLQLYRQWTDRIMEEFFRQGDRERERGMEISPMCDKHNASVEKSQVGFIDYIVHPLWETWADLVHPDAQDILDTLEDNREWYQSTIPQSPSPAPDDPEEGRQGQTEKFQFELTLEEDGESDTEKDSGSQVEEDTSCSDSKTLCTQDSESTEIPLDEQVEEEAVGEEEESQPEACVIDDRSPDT
Sequence of High affinity cGMP-specific 3',5'-cyclic phosphodiesterase 9A (O76083 whole entry): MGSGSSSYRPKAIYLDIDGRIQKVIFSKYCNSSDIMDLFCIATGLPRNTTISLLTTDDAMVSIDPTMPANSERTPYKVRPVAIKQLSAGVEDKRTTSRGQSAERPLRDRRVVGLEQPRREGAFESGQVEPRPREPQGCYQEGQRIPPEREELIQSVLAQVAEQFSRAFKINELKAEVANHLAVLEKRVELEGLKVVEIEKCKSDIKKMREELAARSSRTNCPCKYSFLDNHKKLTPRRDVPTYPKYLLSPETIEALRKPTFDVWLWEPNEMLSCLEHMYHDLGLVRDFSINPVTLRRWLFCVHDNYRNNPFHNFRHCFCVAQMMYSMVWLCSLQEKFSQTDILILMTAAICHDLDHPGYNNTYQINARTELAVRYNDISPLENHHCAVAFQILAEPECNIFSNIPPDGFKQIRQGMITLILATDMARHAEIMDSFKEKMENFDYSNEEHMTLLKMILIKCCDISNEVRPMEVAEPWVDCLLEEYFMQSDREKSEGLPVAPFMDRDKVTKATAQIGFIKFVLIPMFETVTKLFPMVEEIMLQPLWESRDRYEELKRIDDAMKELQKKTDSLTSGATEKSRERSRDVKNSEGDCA
Sequence of 3',5'-cyclic-AMP phosphodiesterase 4B (Q07343 whole entry): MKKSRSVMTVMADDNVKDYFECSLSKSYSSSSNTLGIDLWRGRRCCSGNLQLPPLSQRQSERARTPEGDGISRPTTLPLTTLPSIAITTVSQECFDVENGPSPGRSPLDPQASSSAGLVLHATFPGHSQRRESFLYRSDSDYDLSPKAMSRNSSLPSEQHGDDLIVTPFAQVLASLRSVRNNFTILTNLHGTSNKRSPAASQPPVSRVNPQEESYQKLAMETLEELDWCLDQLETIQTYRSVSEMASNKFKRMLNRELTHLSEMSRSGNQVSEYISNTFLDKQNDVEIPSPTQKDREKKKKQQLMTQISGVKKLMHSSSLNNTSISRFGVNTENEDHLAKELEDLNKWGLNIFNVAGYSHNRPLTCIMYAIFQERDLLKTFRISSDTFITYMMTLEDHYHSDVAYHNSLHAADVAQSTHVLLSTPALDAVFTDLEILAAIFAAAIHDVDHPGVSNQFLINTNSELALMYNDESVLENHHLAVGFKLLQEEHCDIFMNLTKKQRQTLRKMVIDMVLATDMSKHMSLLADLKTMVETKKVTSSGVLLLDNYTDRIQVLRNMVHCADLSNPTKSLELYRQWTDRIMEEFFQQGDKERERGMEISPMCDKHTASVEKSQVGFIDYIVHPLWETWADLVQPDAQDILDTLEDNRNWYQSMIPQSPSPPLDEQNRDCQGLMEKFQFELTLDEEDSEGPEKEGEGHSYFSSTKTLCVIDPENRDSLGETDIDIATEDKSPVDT
Sequence of High affinity cAMP-specific and IBMX-insensitive 3',5'-cyclic phosphodiesterase 8A (O60658 whole entry): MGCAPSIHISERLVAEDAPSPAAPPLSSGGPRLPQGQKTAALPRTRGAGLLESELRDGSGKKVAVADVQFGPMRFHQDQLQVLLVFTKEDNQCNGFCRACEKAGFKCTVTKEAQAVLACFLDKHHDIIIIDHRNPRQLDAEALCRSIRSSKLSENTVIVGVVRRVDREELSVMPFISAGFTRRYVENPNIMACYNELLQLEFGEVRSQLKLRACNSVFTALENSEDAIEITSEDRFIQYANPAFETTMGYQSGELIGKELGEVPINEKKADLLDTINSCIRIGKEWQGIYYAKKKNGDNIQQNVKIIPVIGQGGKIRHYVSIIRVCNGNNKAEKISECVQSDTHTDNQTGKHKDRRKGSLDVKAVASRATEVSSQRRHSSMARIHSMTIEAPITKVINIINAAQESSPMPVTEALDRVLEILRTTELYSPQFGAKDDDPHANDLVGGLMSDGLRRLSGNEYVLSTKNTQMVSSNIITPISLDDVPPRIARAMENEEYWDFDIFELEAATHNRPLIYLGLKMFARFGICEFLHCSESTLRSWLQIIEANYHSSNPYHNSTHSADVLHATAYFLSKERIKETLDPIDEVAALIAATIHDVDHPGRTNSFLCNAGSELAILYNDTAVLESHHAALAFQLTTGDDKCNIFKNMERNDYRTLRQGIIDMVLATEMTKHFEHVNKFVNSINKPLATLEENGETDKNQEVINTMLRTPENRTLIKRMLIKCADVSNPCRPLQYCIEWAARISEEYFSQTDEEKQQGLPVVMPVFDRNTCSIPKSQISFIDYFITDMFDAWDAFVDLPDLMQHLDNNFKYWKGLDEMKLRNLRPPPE

As usually defined, the Papp is the rate of passage across a membrane or cell layer, normalised by area and donor concentration. Usually IC50 stands for the midpoint of a concentration-inhibition curve. Low readings indicate greater potency in that assay, high ones weaker potency in that assay. For orientation: solubility (kinetic) means solubility judged after dilution from a stock solution rather than from solid. As a reminder, the half-life is the time needed for the level to fall by half in the phase considered. Read a high half-life as slow decline. Regarding `CCCCCC[C@H]([C@H](C)O)n1cnc2c(N)ncnc21` [(+)-EHNA], the figures for the Papp in [1] and in [7] were 18 ×10⁻⁶ cm/s and 34 ×10⁻⁶ cm/s, respectively. Moreover, the IC50 at Phosphodiesterase 3 was over 16 µM; in [2], over 16 µM; in series [3], over 16 µM; in series [4], over 16 µM; at Phosphodiesterase 1, over 16 µM; in series [6], 0.635 µM. Moreover, the IC50 in [8], in [9], in series [10], in series [12], in [13] and in series [14] was over 16 µM throughout. The solubility (kinetic) in [5] is over 65 µg/mL. In series [11], this compound registered a half-life of 31 min.
